Reference: ChEMBL document CHEMBL2176911 (J Med Chem, 2012)
Activity calls are given as the source filed them. No cut-off for these calls is given here.

Key:
[1] = target: Dual specificity tyrosine-phosphorylation-regulated kinase 1A (Mus musculus) (UniProt Q61214); experiment: Inhibition of DYRK1A isolated from mouse HT22 cells; type: cell-free; settings: HT-22
[2] = target: Casein kinase II subunit alpha' (Mus musculus) (UniProt O54833); experiment: Binding affinity to CK2 alpha' subunit in mouse brain homogenate by Western blot analysis; type: tissue-based
Summary of the method: (§1)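 Bead pull-down from HT22 cell or mouse brain extracts, with ethanolamine beads lacking ligand as control. Specificity was tested by adding excess free inhibitor to the extracts before binding.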

[3] = Inhibition of pig […] isolated from brain using RRKHAAIGpSAYSITA as substrate and [gamma33P]ATP after 30 mins by scintillation couting; set-up: species or system Sus scrofa
Summary of the method: (§2)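 Panel of purified kinases (recombinant from several species plus native enzymes), each assayed radiometrically over a range of inhibitor concentrations; IC50 in μM calculated from the dose-response curves.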

[4] = target: Dual specificity tyrosine-phosphorylation-regulated kinase 1A (Mus musculus) (UniProt Q61214); experiment: Binding affinity to DYRK1A in mouse HT22 cell lysate by Western blot analysis; type: cell-free; settings: HT-22; summary of the method: as §1
[5] = target: Dual specificity tyrosine-phosphorylation-regulated kinase 3 (Homo sapiens) (UniProt O43781); experiment: Inhibition of human recombinant GST-tagged DYRK3 expressed in Escherichia coli using KKISGRLSPIMTEQ as substrate at 1 uM after 30 mins
[6] = target: Casein kinase II subunit beta (Mus musculus, UniProt P67871); experiment: Binding affinity to […] in mouse brain homogenate after 3 hrs by competition affinity chromatographic analysis; type: tissue-based
Summary of the method: (§3)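 Mouse brain lysate applied to a KinAffinity matrix of mixed immobilized broad-spectrum kinase inhibitors at highest loading density, with increasing concentrations of free inhibitor added. […] Separate titrations of the immobilized ligands gave BC50 values.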

CDK9/cyclin T1 = CDK9/cyclin T1 (Homo sapiens, UniProt P50750); experiment: Inhibition of human recombinant CDK9/cyclin T expressed in insect cell using YSPTSPSYSPTSPSYSPTSPSKKKK as substrate and [gamma33P]ATP after 30 mins by scintillation counting; summary of the method: as §2
[7] = target: Dual specificity tyrosine-phosphorylation-regulated kinase 1A (Mus musculus) (UniProt Q61214); experiment: Binding affinity to DYRK1A in mouse brain homogenate by Western blot analysis; type: tissue-based; summary of the method: as §1
[8] = target: Homeodomain-interacting protein kinase 1 (Homo sapiens, UniProt Q86Z02); experiment: Binding affinity to HIPK1
[9] = target: Glycogen synthase kinase-3 alpha (Mus musculus) (UniProt Q2NL51); experiment: Binding affinity to GSK3alpha in mouse HT22 cell lysate by Western blot analysis; type: cell-free; settings: HT-22; summary of the method: as §1
[10] = target: Homeodomain-interacting protein kinase 2 (Homo sapiens) (UniProt Q9H2X6); experiment: Inhibition of human recombinant GST-tagged HIPK2 expressed in Escherichia coli at 10 uM after 30 mins
[11] = target: Homeodomain-interacting protein kinase 3 (Homo sapiens, UniProt Q9H422); experiment: Binding affinity to HIPK3
[12] = target: Serine/threonine-protein kinase pim-3 (Homo sapiens) (UniProt Q86V86); experiment: Inhibition of human recombinant His6-tagged PIM3 expressed in Sf21 cells using RSRHSSYPAGT as substrate at 1 uM after 30 mins
[13] = target: Casein kinase II subunit alpha (Mus musculus) (UniProt Q60737); experiment: Binding affinity to CK2 alpha subunit in mouse brain homogenate by Western blot analysis; type: tissue-based; summary of the method: as §1
[14] = target: Dual specificity protein kinase CLK3 (Mus musculus, UniProt O35492); experiment: Inhibition of mouse recombinant GST-tagged CLK3 expressed in Escherichia coli using GRSRSRSRSRSR as substrate and [gamma33P]ATP after 30 mins by scintillation counting; summary of the method: as §2
[15] = target: Protein VAC14 homolog (Mus musculus) (UniProt Q80WQ2); experiment: Binding affinity to VAC14 in mouse HT22 cell lysate by Western blot analysis; type: cell-free; settings: HT-22; summary of the method: as §1
[16] = Inhibition of Plasmodium falciparum recombinant GSK3 expressed in Escherichia coli using YRRAAVPPSPSLSRHSSPHQ-phosphoS-EDEEE as substrate and [gamma33P]ATP after 30 mins by scintillation counting; summary of the method: as §2
[17] = target: Casein kinase II subunit alpha (Mus musculus) (UniProt Q60737); experiment: Binding affinity to CK2 alpha subunit in mouse HT22 cell lysate by Western blot analysis; type: cell-free; settings: HT-22; summary of the method: as §1
[18] = target: Homeodomain-interacting protein kinase 2 (Homo sapiens) (UniProt Q9H2X6); experiment: Inhibition of human recombinant GST-tagged HIPK2 expressed in Escherichia coli at 1 uM after 30 mins
[19] = target: Cyclin-dependent kinase 7/ cyclin H (Homo sapiens, UniProt P50613); experiment: Inhibition of human recombinant CDK7/cyclin H expressed in insect cell using YSPTSPSYSPTSPSYSPTSPSKKKK as substrate and [gamma33P]ATP after 30 mins by scintillation counting; summary of the method: as §2
[20] = target: 1-phosphatidylinositol 3-phosphate 5-kinase (Mus musculus) (UniProt Q9Z1T6); experiment: Binding affinity to phosphatidylinositol-3-phosphate 5-kinase type 3 in mouse HT22 cell lysate by Western blot analysis; type: cell-free; settings: HT-22; summary of the method: as §1
[21] = target: Dual specificity protein kinase CLK1 (Mus musculus, UniProt P22518); experiment: Inhibition of mouse recombinant GST-tagged CLK1 expressed in Escherichia coli using GRSRSRSRSRSR as substrate and [gamma33P]ATP after 30 mins by scintillation counting; summary of the method: as §2
Protein VAC14 homolog = Protein VAC14 homolog (Mus musculus, UniProt Q80WQ2); experiment: Binding affinity to VAC14 in mouse brain homogenate after 3 hrs by competition affinity chromatographic analysis; type: tissue-based; summary of the method: as §3
[22] = target: Serine/threonine-protein kinase pim-3 (Homo sapiens) (UniProt Q86V86); experiment: Inhibition of human recombinant His6-tagged PIM3 expressed in Sf21 cells using RSRHSSYPAGT as substrate at 10 uM after 30 mins
HT-22 [23] = experiment: Inhibition of GSK3 isolated from mouse HT22 cells; type: cell-free
Mus musculus = species: Mus musculus; experiment: Binding affinity to GSK3beta2 in mouse brain homogenate by Western blot analysis; type: tissue-based; summary of the method: as §1
[24] = target: Serine/threonine-protein kinase TAO1 (Homo sapiens, UniProt Q7L7X3); experiment: Binding affinity to TAOK1
[25] = target: Dual specificity protein kinase CLK2 (Mus musculus, UniProt O35491); experiment: Inhibition of mouse recombinant GST-tagged CLK2 expressed in Escherichia coli using GRSRSRSRSRSR as substrate and [gamma33P]ATP after 30 mins by scintillation counting; summary of the method: as §2
[26] = target: Dual specificity tyrosine-phosphorylation-regulated kinase 1A (Mus musculus, UniProt Q61214); experiment: Binding affinity to DYRK1A in mouse brain homogenate after 3 hrs by competition affinity chromatographic analysis; type: tissue-based; summary of the method: as §3
[27] = target: Dual specificity tyrosine-phosphorylation-regulated kinase 1A (Rattus norvegicus, UniProt Q63470); experiment: Inhibition of rat DYRK1A isolated from brain using KKISGRLSPIMTEQ as substrate and [gamma33P]ATP after 30 mins by scintillation counting
[28] = target: Casein kinase II subunit beta (Mus musculus) (UniProt P67871); experiment: Binding affinity to CK2 beta subunit in mouse HT22 cell lysate by Western blot analysis; type: cell-free; settings: HT-22; summary of the method: as §1
[29] = target: 1-phosphatidylinositol 3-phosphate 5-kinase (Mus musculus) (UniProt Q9Z1T6); experiment: Binding affinity to phosphatidylinositol-3-phosphate 5-kinase type 3 in mouse brain homogenate by Western blot analysis; type: tissue-based; summary of the method: as §1
HT-22 [30] = experiment: Downregulation of DYRK1A expression in mouse HT22 cells after 4 hrs by Western blot analysis; type: functional, cell-based
[31] = target: Glycogen synthase kinase-3 alpha (Mus musculus) (UniProt Q2NL51); experiment: Binding affinity to GSK3alpha in mouse brain homogenate by Western blot analysis; type: tissue-based; summary of the method: as §1
[32] = target: Protein VAC14 homolog (Mus musculus) (UniProt Q80WQ2); experiment: Binding affinity to VAC14 in mouse brain homogenate by Western blot analysis; type: tissue-based; summary of the method: as §1
[33] = Inhibition of Leishmania major recombinant CK1 expressed in Escherichia coli using RRKHAAIGpSAYSITA as substrate and [gamma33P]ATP after 30 mins by scintillation counting; summary of the method: as §2

Sequence of Casein kinase II subunit alpha (Mus musculus) (Q60737 whole entry): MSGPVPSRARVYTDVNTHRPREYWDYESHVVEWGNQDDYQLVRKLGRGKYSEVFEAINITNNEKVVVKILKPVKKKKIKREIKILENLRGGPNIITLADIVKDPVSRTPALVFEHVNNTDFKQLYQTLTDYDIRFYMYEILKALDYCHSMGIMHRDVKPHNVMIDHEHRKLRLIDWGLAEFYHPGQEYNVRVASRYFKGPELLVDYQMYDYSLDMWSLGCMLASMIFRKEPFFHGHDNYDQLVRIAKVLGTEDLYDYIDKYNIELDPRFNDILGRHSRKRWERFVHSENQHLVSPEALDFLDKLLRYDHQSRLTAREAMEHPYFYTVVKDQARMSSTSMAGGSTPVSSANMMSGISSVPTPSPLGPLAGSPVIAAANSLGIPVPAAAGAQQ
Sequence of Glycogen synthase kinase-3 alpha (Mus musculus) (Q2NL51 whole entry): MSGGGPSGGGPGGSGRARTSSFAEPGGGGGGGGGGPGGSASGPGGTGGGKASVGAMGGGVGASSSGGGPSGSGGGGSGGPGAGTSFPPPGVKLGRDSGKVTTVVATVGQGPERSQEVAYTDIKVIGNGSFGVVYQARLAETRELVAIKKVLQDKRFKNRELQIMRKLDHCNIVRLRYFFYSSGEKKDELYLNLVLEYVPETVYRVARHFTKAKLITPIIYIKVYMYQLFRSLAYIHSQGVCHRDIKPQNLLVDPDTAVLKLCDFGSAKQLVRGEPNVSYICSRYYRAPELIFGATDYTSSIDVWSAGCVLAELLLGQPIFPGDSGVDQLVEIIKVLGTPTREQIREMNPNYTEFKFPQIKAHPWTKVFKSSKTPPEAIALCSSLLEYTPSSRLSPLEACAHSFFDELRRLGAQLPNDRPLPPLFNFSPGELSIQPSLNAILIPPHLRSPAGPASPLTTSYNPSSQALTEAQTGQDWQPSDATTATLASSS
Sequence of Protein VAC14 homolog (Mus musculus) (Q80WQ2 whole entry): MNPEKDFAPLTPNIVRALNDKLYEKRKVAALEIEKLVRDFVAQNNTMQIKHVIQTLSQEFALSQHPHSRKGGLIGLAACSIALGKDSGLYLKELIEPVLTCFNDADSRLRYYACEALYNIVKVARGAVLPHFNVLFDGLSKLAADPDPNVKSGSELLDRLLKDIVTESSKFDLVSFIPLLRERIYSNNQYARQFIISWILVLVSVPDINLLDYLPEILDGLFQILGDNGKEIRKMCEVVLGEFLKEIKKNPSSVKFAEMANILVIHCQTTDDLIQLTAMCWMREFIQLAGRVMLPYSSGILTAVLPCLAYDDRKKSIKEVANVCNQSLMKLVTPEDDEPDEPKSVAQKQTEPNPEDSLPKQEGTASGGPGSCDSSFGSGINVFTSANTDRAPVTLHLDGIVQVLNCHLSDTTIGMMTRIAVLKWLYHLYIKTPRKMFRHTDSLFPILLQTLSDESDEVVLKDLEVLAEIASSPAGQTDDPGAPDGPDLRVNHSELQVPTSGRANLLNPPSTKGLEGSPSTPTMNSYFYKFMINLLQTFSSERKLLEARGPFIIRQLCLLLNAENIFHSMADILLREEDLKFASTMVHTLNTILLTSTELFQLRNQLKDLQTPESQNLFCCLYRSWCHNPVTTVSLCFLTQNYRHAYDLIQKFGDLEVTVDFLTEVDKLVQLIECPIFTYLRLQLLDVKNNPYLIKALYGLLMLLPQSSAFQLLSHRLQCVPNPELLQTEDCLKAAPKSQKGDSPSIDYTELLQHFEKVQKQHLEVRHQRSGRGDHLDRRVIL
Sequence of Homeodomain-interacting protein kinase 2 (Homo sapiens) (Q9H2X6 whole entry, looked up): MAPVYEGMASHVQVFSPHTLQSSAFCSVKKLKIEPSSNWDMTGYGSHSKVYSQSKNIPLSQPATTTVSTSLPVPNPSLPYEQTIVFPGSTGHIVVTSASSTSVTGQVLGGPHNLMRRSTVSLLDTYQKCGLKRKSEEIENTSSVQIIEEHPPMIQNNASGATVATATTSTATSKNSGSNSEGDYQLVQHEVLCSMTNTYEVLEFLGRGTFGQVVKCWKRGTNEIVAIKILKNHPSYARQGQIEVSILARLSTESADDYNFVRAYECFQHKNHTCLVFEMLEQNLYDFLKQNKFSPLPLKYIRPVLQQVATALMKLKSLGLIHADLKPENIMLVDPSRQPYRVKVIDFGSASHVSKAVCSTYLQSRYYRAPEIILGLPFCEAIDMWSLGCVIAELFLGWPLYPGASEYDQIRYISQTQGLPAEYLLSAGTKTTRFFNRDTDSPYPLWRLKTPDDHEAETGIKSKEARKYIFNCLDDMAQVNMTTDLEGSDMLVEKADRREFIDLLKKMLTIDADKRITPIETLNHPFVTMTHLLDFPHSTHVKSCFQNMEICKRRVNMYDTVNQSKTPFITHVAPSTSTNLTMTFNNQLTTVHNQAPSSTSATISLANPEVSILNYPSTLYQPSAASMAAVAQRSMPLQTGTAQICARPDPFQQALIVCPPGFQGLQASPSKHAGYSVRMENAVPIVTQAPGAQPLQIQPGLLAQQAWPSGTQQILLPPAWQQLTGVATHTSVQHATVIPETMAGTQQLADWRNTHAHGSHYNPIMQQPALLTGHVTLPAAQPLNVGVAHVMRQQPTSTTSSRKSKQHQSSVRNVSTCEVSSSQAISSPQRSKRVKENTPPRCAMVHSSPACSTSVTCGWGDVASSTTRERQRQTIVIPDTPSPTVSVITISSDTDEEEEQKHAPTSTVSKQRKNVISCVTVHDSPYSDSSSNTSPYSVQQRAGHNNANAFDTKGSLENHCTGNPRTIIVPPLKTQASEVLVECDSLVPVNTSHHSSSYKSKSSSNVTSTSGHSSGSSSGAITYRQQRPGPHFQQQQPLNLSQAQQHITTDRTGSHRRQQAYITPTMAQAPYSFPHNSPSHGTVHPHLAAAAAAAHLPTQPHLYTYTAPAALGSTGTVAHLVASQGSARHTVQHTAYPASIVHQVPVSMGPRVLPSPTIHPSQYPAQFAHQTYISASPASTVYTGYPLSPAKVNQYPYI
Sequence of Dual specificity protein kinase CLK2 (O35491 whole entry): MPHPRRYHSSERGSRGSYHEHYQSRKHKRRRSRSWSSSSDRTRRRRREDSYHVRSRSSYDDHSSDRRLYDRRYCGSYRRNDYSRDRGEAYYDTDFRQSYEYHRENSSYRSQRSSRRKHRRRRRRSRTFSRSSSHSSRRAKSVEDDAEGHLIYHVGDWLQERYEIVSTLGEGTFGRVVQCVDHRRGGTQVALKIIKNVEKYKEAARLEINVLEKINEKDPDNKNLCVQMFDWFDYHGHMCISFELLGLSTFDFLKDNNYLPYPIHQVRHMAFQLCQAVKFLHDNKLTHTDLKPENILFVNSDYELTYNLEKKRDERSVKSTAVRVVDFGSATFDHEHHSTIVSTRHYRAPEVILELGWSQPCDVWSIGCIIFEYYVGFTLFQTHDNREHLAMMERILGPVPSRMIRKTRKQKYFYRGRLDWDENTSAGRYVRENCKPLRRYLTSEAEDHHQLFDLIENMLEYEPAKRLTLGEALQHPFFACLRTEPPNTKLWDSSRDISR
Sequence of Cyclin-dependent kinase 7/ cyclin H (P51946 whole entry): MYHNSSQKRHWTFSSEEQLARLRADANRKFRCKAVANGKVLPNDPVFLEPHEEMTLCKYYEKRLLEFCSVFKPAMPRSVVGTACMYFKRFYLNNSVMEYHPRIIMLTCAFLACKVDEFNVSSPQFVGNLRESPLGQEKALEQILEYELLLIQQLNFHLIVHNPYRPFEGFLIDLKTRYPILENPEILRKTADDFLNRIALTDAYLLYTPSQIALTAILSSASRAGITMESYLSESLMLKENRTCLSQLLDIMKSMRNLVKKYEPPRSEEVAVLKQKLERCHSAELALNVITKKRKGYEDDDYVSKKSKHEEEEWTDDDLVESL
Sequence of Cyclin-dependent kinase 7/ cyclin H (P50613 whole entry): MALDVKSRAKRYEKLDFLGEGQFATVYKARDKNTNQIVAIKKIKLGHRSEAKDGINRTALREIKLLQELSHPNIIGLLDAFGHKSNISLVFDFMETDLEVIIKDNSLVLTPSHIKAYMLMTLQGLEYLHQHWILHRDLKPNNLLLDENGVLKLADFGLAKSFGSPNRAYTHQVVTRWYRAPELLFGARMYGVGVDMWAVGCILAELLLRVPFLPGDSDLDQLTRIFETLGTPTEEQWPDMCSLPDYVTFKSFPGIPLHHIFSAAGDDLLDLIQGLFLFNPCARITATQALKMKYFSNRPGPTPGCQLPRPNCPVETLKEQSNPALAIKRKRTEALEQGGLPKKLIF
Sequence of Casein kinase II subunit alpha' (Mus musculus) (O54833 whole entry): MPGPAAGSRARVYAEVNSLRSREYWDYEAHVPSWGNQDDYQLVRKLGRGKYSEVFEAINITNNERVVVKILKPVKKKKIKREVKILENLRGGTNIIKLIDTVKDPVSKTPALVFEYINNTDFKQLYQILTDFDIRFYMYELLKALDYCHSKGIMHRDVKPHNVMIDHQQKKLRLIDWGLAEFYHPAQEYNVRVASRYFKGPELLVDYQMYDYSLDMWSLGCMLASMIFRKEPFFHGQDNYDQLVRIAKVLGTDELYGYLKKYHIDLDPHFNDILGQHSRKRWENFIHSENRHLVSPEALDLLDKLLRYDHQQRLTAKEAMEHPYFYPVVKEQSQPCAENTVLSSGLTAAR
Sequence of Protein VAC14 homolog (Q80WQ2 whole entry): as the sequence (Q80WQ2 whole entry) above
Sequence of Casein kinase II subunit beta (Mus musculus) (P67871 whole entry): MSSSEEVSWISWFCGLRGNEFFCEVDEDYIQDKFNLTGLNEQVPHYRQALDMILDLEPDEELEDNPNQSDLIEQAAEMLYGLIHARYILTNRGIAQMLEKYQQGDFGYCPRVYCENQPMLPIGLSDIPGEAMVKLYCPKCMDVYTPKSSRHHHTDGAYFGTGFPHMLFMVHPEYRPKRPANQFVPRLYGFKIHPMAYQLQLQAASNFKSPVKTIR

For `O=C1NC(Nc2ccccc2)=N/C1=C\c1ccc2c(c1)OCO2`, the inhibition [1] was “Dose-dependent effect”, the Activity [2] was “Active” and the IC50 [3] was 30000 nM. The Activity [4] was “Active”, the inhibition [5] was “Active” and the “Kd(free)” value [6] was 382 nM. For the same compound, the IC50 (CDK9/cyclin T1) was 18000 nM, the Activity [7] was “Active” and the Kd [8] was 320 nM. The Activity [9] was “Active”, the inhibition [10] was “Active” and the Kd [11] was 230 nM. For the same compound, the inhibition [12] was “Active”, the Activity [13] was “Active” and the IC50 [14] was > 10000 nM. The Activity [15] was “Active”, the IC50 [16] was > 10000 nM and the Activity [17] was “Active”. For the same compound, the inhibition [18] was “Active”, the IC50 [19] was > 10000 nM and the Activity [20] was “Active”. The IC50 [21] was 71 nM, the “Kd(free)” value (Protein VAC14 homolog) was 15265 nM and the inhibition [22] was “Active”. The inhibition (HT-22 [23]) was “inactive”, the Activity (Mus musculus) was “Active” and the Kd [24] was 1700 nM. For the same compound, the IC50 [25] was 720 nM, the “Kd(free)” value [26] was 65 nM and the IC50 [27] was 10 nM. The Activity [28] was “Active”, the Activity [29] was “Active” and the Activity (HT-22 [30]) was “inactive”. The Activity [31] was “Active”, the Activity [32] was “Active” and the IC50 [33] was ≥ 10000 nM.
